pEC50, pIC50: −log10 of the molar value.
What was measured:
[1] = molecular target: T1, Renin recombinant human enzyme (Homo sapiens, UniProt P00797); assay: Renin FRET assay; type: biochemical; conditions: read-out: Renin FRET Assay Absolute IC50; n = 1/2; value (SD)
T1 sequence (P00797 67-406): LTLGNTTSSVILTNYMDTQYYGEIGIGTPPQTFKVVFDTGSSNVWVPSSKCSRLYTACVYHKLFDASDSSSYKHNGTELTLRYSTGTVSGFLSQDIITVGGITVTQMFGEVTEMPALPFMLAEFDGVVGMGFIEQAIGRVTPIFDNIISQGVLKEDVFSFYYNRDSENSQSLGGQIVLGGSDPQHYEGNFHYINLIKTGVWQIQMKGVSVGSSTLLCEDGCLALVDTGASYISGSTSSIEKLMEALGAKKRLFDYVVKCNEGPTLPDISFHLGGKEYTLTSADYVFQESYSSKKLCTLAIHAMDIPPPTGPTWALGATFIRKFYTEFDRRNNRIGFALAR

[2] = system: PDAPP primary cortical neurons; assay: PDAPP neuronal cytotoxicity; type: cell-based, mouse
Method in brief: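 Primary cortical neurons from gestational-day-16 PDAPP (APP V717F) embryos were grown at 15×10^4 cells/well in DMEM/F12 (1:1) with B27. Cells were exposed to test compound for 24 h at 37°C. Viability was read by MTT assay as absorbance at 595 nm.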

[3] = Brain homogenate protein binding; type: in vitro ADME, mouse; conditions: equilibrium dialysis
Method in brief: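 Fraction unbound was determined in vitro by equilibrium dialysis of mouse brain homogenate or dog plasma. Unbound concentrations were derived by multiplying the total measured concentrations by this fraction unbound.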

[4] = Clinical single-dose plasma pharmacokinetics; type: in vivo, human; conditions: for Cmax / AUC (0∞) / t1/2 / CLR: geometric mean (CV%); for tmax: median (range)
Method in brief: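 Healthy subjects received single oral doses of placebo or 0.1 mg (n = 3 per group), or 0.4, 1.6, 5, 15 or 45 mg (n = 8 per group). Plasma was sampled immediately pre-dose and up to 120 h post-dose. Reported parameters were Cmax, tmax, terminal t1/2, AUC0–∞, clearance and apparent volume of distribution.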

[5] = system: CSF Aβ1–40 and Aβ1–42 in healthy subjects; assay: Clinical single-dose CSF Aβ pharmacodynamics; type: in vivo, human
Method in brief: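 Healthy subjects received single doses of 1.6, 10 or 26 mg or placebo. Serial CSF was drawn through an indwelling subarachnoid lumbar catheter from 4 h pre-dose to 36 h post-dose. For each subject, the time of the lowest observed Aβ1–40 and Aβ1–42 concentration, the change from baseline at nadir and the 24 h time-averaged change from baseline were reported.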

[6] = system: healthy subjects; assay: Clinical safety: adverse events, ECG, laboratory tests; type: in vivo, human
[7] = system: patients with mild AD; conditions: Phase II study; cited from earlier work

`COc1cnc(C(=O)Nc2ccc(F)c([C@]34CN(c5ncc(F)cn5)C[C@H]3CSC(N)=N4)c2)cn1` [LY3202626] showed a pIC50 [1] of under 4.85, a pEC50 ([2]; read-out: EC50 for inducing cytotoxicity in PDAPP neurons, MTT) of under 4.00 and a pIC50 ([2]; read-out: PDAPP 1° Neuron Cytotox Relative IC50, n = 1/7) of under 4.00. For the same compound, the “free fraction in brain homogenate” value [3] was 0.026, the Renal clearance ([4]; healthy subjects, across dose levels) was “approximately 1 L/h” and the Apparent oral clearance ([4]; healthy subjects, across dose levels except 15 mg) was “approximately 26 L/h”. For the same compound, the “terminal t1/2” value ([4]; healthy subjects, single oral doses, plasma) was “approximately 20 h”, the Cmax ([4]; single dose 0.1 mg, n = 3) was 0.169 (50) ng/mL and the tmax ([4]; single dose 0.1 mg) was 3.08 (3.00–6.00) h. The Cmax ([4]; single dose 0.4 mg, n = 8) was 0.486 (81) ng/mL, the tmax ([4]; single dose 0.4 mg) was 3.55 (3.00–8.00) h and the Cmax ([4]; single dose 1.6 mg, n = 8) was 2.89 (70) ng/mL. For the same compound, the “AUC (0∞)” value ([4]; single dose 1.6 mg) was 60.6 (49) ng·h/mL, the t1/2 ([4]; single dose 1.6 mg) was 23.0 (21) h and the tmax ([4]; single dose 1.6 mg) was 3.00 (3.00–4.00) h. For the same compound, the Cmax ([4]; single dose 5 mg, n = 8) was 7.91 (56) ng/mL, the “AUC (0∞)” value ([4]; single dose 5 mg) was 197 (38) ng·h/mL and the CLR ([4]; single dose 5 mg) was 1.09 (64) L/h. The t1/2 ([4]; single dose 5 mg) was 19.8 (42) h, the tmax ([4]; single dose 5 mg) was 4.03 (2.90–24.12) h and the Cmax ([4]; single dose 15 mg, n = 8) was 21.3 (77) ng/mL. The “AUC (0∞)” value ([4]; single dose 15 mg) was 393 (84) ng·h/mL, the CLR ([4]; single dose 15 mg) was 0.829 (37) L/h and the t1/2 ([4]; single dose 15 mg) was 19.5 (25) h. The tmax ([4]; single dose 15 mg) was 3.01 (1.98–4.00) h, the Cmax ([4]; single dose 45 mg, n = 8) was 92.5 (47) ng/mL and the “AUC (0∞)” value ([4]; single dose 45 mg) was 1680 (34) ng·h/mL. The CLR ([4]; single dose 45 mg) was 1.03 (53) L/h, the t1/2 ([4]; single dose 45 mg) was 21.5 (19) h and the tmax ([4]; single dose 45 mg) was 2.54 (2.00–4.07) h. For the same compound, the “CSF Aβ1–42 mean reduction from baseline at nadir” value ([5]; single dose 1.6 mg) was “–33.4%”, the “time of mean nadir of CSF Aβ1–42” value ([5]; single dose 1.6 mg) was “approximately 10 h” and the “CSF Aβ1–42 mean reduction from baseline at nadir” value ([5]; single dose 26 mg) was “–71.6%”. The “time of mean nadir of CSF Aβ1–42” value ([5]; single dose 26 mg) was “approximately 28 h”, the tolerability ([6]; Phase 1 study) was “generally well tolerated” and the “clinical laboratory tests, including liver functions tests” value ([6]; healthy subjects, Phase 1) was “no clinically significant findings”. For the same compound, the “electrocardiograms (including QTc interval), ophthalmologic examinations, alertness and attention” value ([6]; healthy subjects, Phase 1) was “no clinically significant changes”, the “Abnormal dreams: number of adverse events (number of subjects)” value (shortened to “Abnormal dreams: number”) ([6]; multiple doses 1 mg, N = 9) was 1 (1) and the “Burning sensation: number of adverse events (number of subjects)” value (shortened to “Burning sensation: number”) ([6]; multiple doses 1 mg, N = 9) was 1 (1). For the same compound, the “Constipation: number of adverse events (number of subjects)” value (“Constipation: number of adverse events” for short) ([6]; multiple doses 1 mg, N = 9) was 0 (0), the “Dizziness: number of adverse events (number of subjects)” value (“Dizziness: number of adverse events” for short) ([6]; multiple doses 1 mg, N = 9) was 0 (0) and the “Dysgeusia: number of adverse events (number of subjects)” value (from here on “Dysgeusia: number of adverse events”) ([6]; multiple doses 1 mg, N = 9) was 1 (1). For the same compound, the “Feces discoloured: number of adverse events (number of subjects)” value (from here on “Feces discoloured: number”) ([6]; multiple doses 1 mg, N = 9) was 0 (0), the “Headache: number of adverse events (number of subjects)” value (“Headache: number of adverse events” below) ([6]; multiple doses 1 mg, N = 9) was 0 (0) and the “Memory impairment: number of adverse events (number of subjects)” value (“Memory impairment: number” below) ([6]; multiple doses 1 mg, N = 9) was 0 (0). For the same compound, the “Nightmare: number of adverse events (number of subjects)” value (shortened to “Nightmare: number of adverse events”) ([6]; multiple doses 1 mg, N = 9) was 1 (1), the “Post-lumbar puncture syndrome: number of adverse events (number of subjects)” value (shortened to “Post-lumbar puncture syndrome: number”) ([6]; multiple doses 1 mg, N = 9) was 1 (1) and the “Postural orthostatic tachycardia syndrome: number of adverse events (number of subjects)” value ([6]; multiple doses 1 mg, N = 9) was 0 (0). The “Sunburn: number of adverse events (number of subjects)” value (“Sunburn: number of adverse events” for short) ([6]; multiple doses 1 mg, N = 9) was 0 (0), the “Abnormal dreams: number” value ([6]; multiple doses 6 mg, N = 9) was 0 (0) and the “Burning sensation: number” value ([6]; multiple doses 6 mg, N = 9) was 0 (0). The “Constipation: number of adverse events” value ([6]; multiple doses 6 mg, N = 9) was 1 (1), the “Dizziness: number of adverse events” value ([6]; multiple doses 6 mg, N = 9) was 0 (0) and the “Dysgeusia: number of adverse events” value ([6]; multiple doses 6 mg, N = 9) was 0 (0). For the same compound, the “Feces discoloured: number” value ([6]; multiple doses 6 mg, N = 9) was 2 (2), the “Headache: number of adverse events” value ([6]; multiple doses 6 mg, N = 9) was 0 (0) and the “Memory impairment: number” value ([6]; multiple doses 6 mg, N = 9) was 0 (0). The “Nightmare: number of adverse events” value ([6]; multiple doses 6 mg, N = 9) was 0 (0), the “Post-lumbar puncture syndrome: number” value ([6]; multiple doses 6 mg, N = 9) was 0 (0) and the “Postural orthostatic tachycardia syndrome: number of adverse events (number of subjects)” value ([6]; multiple doses 6 mg, N = 9) was 0 (0). For the same compound, the “Sunburn: number of adverse events” value ([6]; multiple doses 6 mg, N = 9) was 0 (0), the “Abnormal dreams: number” value ([6]; multiple doses 26 mg, n = 9) was 0 (0) and the “Burning sensation: number” value ([6]; multiple doses 26 mg, n = 9) was 0 (0). For the same compound, the “Constipation: number of adverse events” value ([6]; multiple doses 26 mg, n = 9) was 0 (0), the “Dizziness: number of adverse events” value ([6]; multiple doses 26 mg, n = 9) was 2 (2) and the “Dysgeusia: number of adverse events” value ([6]; multiple doses 26 mg, n = 9) was 0 (0). The “Feces discoloured: number” value ([6]; multiple doses 26 mg, n = 9) was 9 (9), the “Headache: number of adverse events” value ([6]; multiple doses 26 mg, n = 9) was 0 (0) and the “Memory impairment: number” value ([6]; multiple doses 26 mg, n = 9) was 1 (1). For the same compound, the “Nightmare: number of adverse events” value ([6]; multiple doses 26 mg, n = 9) was 0 (0), the “Post-lumbar puncture syndrome: number” value ([6]; multiple doses 26 mg, n = 9) was 0 (0) and the “Postural orthostatic tachycardia syndrome: number of adverse events (number of subjects)” value ([6]; multiple doses 26 mg, n = 9) was 1 (1). The “Sunburn: number of adverse events” value ([6]; multiple doses 26 mg, n = 9) was 0 (0), the serious adverse events ([6]; up to a single dose of 45 mg or multiple doses of 26 mg) was “no serious adverse events” and the hepatotoxicity [7] was “no evidence of hepatotoxicity”.
